# ARFGAP1 inhibitor: inhibitors of rat ARFGAP1 GAP activity, primary screen, biochemical, fluorescence polarization, GDP tracer; Arfgap1-stimulated ARF1 GTP hydrolysis, GDP FP detection; 0.26% of 360,000 active; inhibition, % at 16.5 µM; ADP-ribosylation factor GTPase-activating protein 1 (Rattus norvegicus), Q62848;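 active = inhibition above a per-plate limit, mean inhibition of low control wells plus 3 SD, cut at about 25% in these data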;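 also: 0% = DMSO wells with enzyme and 100% = wells lacking Arfgap1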
#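 Replicates: Single well per compound | Assay system: Truncated rat Arfgap1 GAP domain | Control set: No-Arfgap1 wells (100%) versus DMSO full-reaction wells (0%) | Times: Enzyme reaction 120 min at 25 °C after 20 min preincubation | Reagent: Human ARF1(Δ1-17)-GTP substrate | Measured by: Tracer-displacement fluorescence polarization with EDTA stop, 620/688 nm | Measure: Percent inhibition of Arfgap1-stimulated GTP hydrolysis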
# Calb FLC: C. albicans growth inhibition with fluconazole, primary screen, CaCi-2 strain, Alamar Blue fluorescence. C. albicans CaCi-2 + fluconazole, 48 h. growth inhibition, % (test concentration not listed). 0.57% of 300,000 active;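 active = growth inhibition above about 58% in most replicates, limit read from the data, passing the limit was not always enough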;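 also: all wells also contain fluconazole at 8 µg/ml as a sub-toxic cotreatment; 0% = median of DMSO wells and 100% = median of geldanamycin control wells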
# SKKanGAS inh: S. pyogenes SKKanGAS growth inhibitors in kanamycin, primary screen, streptokinase expression inhibitor project, SKKanGAS strain, BacTiter-Glo luminescence | 6 h | 1.3% of 300,000 active | inhibition, % at 7.5 µM;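 active = mean replicate score, as percent of positive control median, at least 50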;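 also: strain carries kanamycin resistance gene driven by streptokinase promoter and grows in 40 µg/ml kanamycin; loss of luminescence reflects streptokinase promoter inhibition or plain growth inhibition; 0% = median of DMSO wells and 100% = positive control at its reference dose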
# ASAP1 inh: inhibitors of human ASAP1 ArfGAP activity, primary screen, biochemical, fluorescence polarization; Arf-GAP with SH3 domain, ANK repeat and PH domain-containing protein 1 (Homo sapiens), …; ASAP1-stimulated ARF1 GTP hydrolysis, GDP FP detection; inhibition, % at 16.5 µM; 0.19% of 360,000 active; in the data active = inhibition above about 25%;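 also: 0% = vehicle with enzyme and substrate and 100% = no enzyme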
# sPLA2-III inh: human group III sPLA2 inhibitors, primary screen, biochemical, QFRET, BODIPY PC-A2 liposome substrate; Group 3 secretory phospholipase A2 (Homo sapiens), Q9NZ20; QFRET BODIPY PC-A2 liposome hydrolysis, fluorescence; inhibition, % at 12.2 µM; 0.56% of 370,000 active; AID 743126, 2013;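 active = inhibition above mean plus 3 SD of compounds lying within the high and low control bounds, cut at about 19% in these data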;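 also: 0% = median of test compound wells and 100% = no enzyme DMSO wells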
# Target sequence (Q9NZ20 whole entry, looked up): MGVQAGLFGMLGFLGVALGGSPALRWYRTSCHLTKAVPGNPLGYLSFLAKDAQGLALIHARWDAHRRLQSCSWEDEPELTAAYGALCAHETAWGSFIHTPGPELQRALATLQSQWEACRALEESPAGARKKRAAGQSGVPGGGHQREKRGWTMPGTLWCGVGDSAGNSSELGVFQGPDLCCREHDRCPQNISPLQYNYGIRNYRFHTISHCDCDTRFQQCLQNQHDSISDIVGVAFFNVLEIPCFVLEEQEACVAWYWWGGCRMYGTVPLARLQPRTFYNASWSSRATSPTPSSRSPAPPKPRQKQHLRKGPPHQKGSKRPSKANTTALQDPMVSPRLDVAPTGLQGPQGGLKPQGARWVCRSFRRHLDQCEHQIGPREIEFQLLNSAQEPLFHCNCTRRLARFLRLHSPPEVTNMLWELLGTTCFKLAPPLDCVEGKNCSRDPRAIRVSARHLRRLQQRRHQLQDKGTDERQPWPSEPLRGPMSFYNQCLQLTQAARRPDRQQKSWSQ
# Active calls of the source: *; ? = inconclusive; · = no result given. Shown are actives, neighbours in structure and some others; about 2.3% of the full set was active somewhere.
SMILES,ARFGAP1 inhibitor,Calb FLC,SKKanGAS inh,ASAP1 inh,sPLA2-III inh
CCCNC(=O)C12CCC(C)(c3nc4cc(C)c(C)cc4nc31)C2(C)C (centres undefined),-1,110*,·,10,6
N#Cc1c(-c2ccc(Cl)cc2)c(-c2ccc(Cl)cc2)nn(CCO)c1=O,-7,·,·,-1,-4
Cc1cccc(C(=O)NC(=S)NNC(=O)c2cccs2)c1,0,51,51*,2,1
O=C1N/C(=N\c2ccccn2)SC1Cc1ccc(Cl)cc1 (centres undefined),6,-4,50*,1,-14
O=C1C(=O)c2ccc(-c3ccccc3)cc2-c2ccccc21,15,34,101*,-13,4
C=CCn1c(O)c(N=NC(=S)Nc2cccc(C)c2)c2ccccc21,3,?,94*,7,17
CN1C(=O)C(c2cn(C)c3ccccc23)(c2cn(C)c3ccccc23)c2ccccc21,·,·,·,·,-1
Cc1onc(-c2ccccc2)c1C(=O)NC(=S)NNC(=O)c1cccnc1,1,100*,23,1,3
COc1cc2c(C#N)c(N3CCN(c4ccccc4OC)CC3)nc(N)c2c(N)n1,7,1,72*,2,0
Cc1ccc(NC2=NCC(Cc3ccc(Br)cc3)S2)cc1 (centres undefined),-1,-46,85*,7,-4
CCOC(=O)N1CCN(C(=O)C[C@H]2C[C@@]3(C(=O)OC)C(=C[C@H](C(C)C)O[C@@H]3C3CC3)N(Cc3ccc4c(c3)OCO4)C2=O)CC1,·,·,·,·,-2
COc1cccc(-c2nn(C)c3sc(C(=O)Nc4ccc5c(c4)OCCO5)cc23)c1,·,5,59*,·,·
O=C(NC(=S)Nc1ccc(CN2CCOCC2)cc1)c1ccc(-c2ccc(Br)cc2)o1,·,23,8,·,·
CN1C(=O)/C(=C/c2ccccc2Cl)Sc2ccc(C(=O)NCc3cccnc3)cc21,5,29,71*,3,-15
Cc1ccc(NC(=O)c2cc3ccccc3cc2O)cc1,11,-4,9,2,-67
O=C(CSCc1ccc(Cl)cc1)Nc1cc([N+](=O)[O-])ccc1O,2,91*,27,6,-12
CCc1cc(C(=O)NNC(=S)Nc2cc(C)ccc2C)cs1,-7,99*,-1,6,6
COC(=O)[C@]12C=CCN1[C@H](c1ccc(C(F)(F)F)cc1)c1c(c3ccccc3n1S(=O)(=O)c1ccc(C)cc1)C2,·,·,·,·,6
Nc1[nH]c(C(=O)c2ccc(Br)cc2)c(-c2ccccc2)c1C(=O)NCCc1c[nH]c2ccccc12,3,·,·,-5,-56
O=S(=O)(N[C@H]1C[C@@H](NS(=O)(=O)OCC(Cl)(Cl)Cl)C2CCCCC21)OCC(Cl)(Cl)Cl (some centres undefined),-11,-7,93*,6,3
COc1ccc(OCC(=O)NNC(=S)NC(=O)C2CCCCC2)cc1,-7,35,64*,-1,1
COc1ccc(S[C@]2(C(=O)N3CCOCC3)CC(=O)N(S(=O)(=O)c3ccc(F)cc3)[C@@H]2c2ccc(OC)cc2)cc1,·,·,·,·,6
Cc1ccc2c(=O)[nH]c(Nc3nc(C)cc(-c4ccccc4)n3)nc2c1,0,13,89*,2,-4
CCCCc1oc2ccccc2c1C(=O)c1cc(I)c(OCCN(CC)CC)c(I)c1,-9,·,106*,4,-9
COc1ccccc1N/C=C/c1onc(C)c1[N+](=O)[O-],-7,6,9,-3,-13
SMILES,ARFGAP1 inhibitor,Calb FLC,SKKanGAS inh,ASAP1 inh,sPLA2-III inh
COc1nc(Nc2nc3ccccc3c(=O)[nH]2)nc2ccc(C)cc12,8,1,85*,15,-1
O=C(Nc1nnc(-c2cccs2)o1)c1cccc(C(F)(F)F)c1,4,62,92*,-16,0
O=C(CN[C@@H](Cc1c[nH]c2ccccc12)C(=O)NCCc1c[nH]c2ccccc12)NC1CCCCC1,·,·,·,·,-52
Cc1ccc(S(=O)(=O)CCC(=O)Nc2nc(-c3ccccn3)cs2)cc1,4,·,·,-8,-8
O=[N+]([O-])c1ccc(N2N=C(c3ccccc3)CC2c2ccccc2O)cc1 (centres undefined),0,10,98*,-5,-39
O=C(C(=O)N1CCN(C(=O)c2cccs2)CC1)c1cccc(C(F)(F)F)c1,9,·,·,9,3
Nc1nc(Nc2cccc(Cl)c2)nc(NCc2ccco2)c1[N+](=O)[O-],-4,2,75*,-4,-1
Cc1ccc2[nH]c(=O)c(C3C(C#N)=C(N)Oc4c3ccc3cccnc43)cc2c1 (centres undefined),-6,99*,18,3,-2
COC(=O)[C@]12C[C@H](CC(=O)NCC34CC5CC(CC(C5)C3)C4)C(=O)N(CCc3ccc(OC)c(OC)c3)C1=C[C@H](C1CCCC1)O[C@@H]2C,·,·,·,·,-16
CCCn1c(NC(=O)c2ccccc2)nc2ccccc21,-10,6,69*,-14,4
COCC(=O)Nc1cc(C)cn(Cc2cccc(C(F)(F)F)c2)c1=O,-13,10,-2,-5,12
Nc1[nH]c(C(=O)c2ccccc2)c(-c2cccnc2)c1C(=O)NCCc1c[nH]c2ccccc12,·,·,·,·,-31
O=C(N/N=C\c1ccc([N+](=O)[O-])o1)c1cncc(Br)c1,-2,-2,5,-1,4
O=C(O)c1cccc(CSc2ncn[nH]2)c1,1,-5,-6,-3,1
NC1=C(Br)C(=O)c2ncccc2C1=O,3,·,·,28*,11
Cc1cc2[nH]c(=O)c(=O)[nH]c2cc1S(=O)(=O)N1CCN(c2ccccc2)CC1,4,0,-2,-6,14
COc1ccc(-n2c(SCC(=O)Nc3ccc4c(c3)OCO4)nc3sc4c(c3c2=O)CCCC4)cc1,·,·,·,·,3
Cc1cccc2nc(CSc3ccccc3N)cn12,-1,-2,-12,3,-7
CC(C)(C)OC(=O)NCc1ccccc1/C=C/S(=O)(=O)NCc1ccc(F)cc1,·,·,·,·,-12
CC(C)c1ccc2c(c1)C1(NN=C(c3ccccc3)S1)C(=O)N2 (centres undefined),-1,?,99*,10,5
O=[N+]([O-])c1cc(Cl)cc(/C=N\Nc2ccccn2)c1O,-7,-1,102*,-1,-1
CCOC(=O)c1sc2nc3c(SCC(=O)O)cc(C(=O)c4cc(F)ccc4O)cn3c(=O)c2c1C,-22,5,74*,8,-1
Nc1n[nH]c(-c2cccc([N+](=O)[O-])c2)n1,5,93*,-9,-9,4

# From PubChem BioAssay
